Results reported in ChEMBL document CHEMBL4130503, “Discovery of novel diarylpyrazolylquinoline derivatives as potent anti-dengue virus agents” (Eur J Med Chem, 2017).
Activity calls are given as the source filed them. The rule behind the calls is not given here.

Key:
dengue virus type 2 [1] = test: Antiviral activity against Fluc-tagged DENV2 strain 16681 infected in human HuH7 cells assessed as inhibition of viral replication at 1 uM after 3 days by luciferase reporter gene assay relative to control; assay type: functional; conditions: Thailand/16681/84, Huh-7, 72 h
Method in brief: (§1)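 Huh-7-DV-Fluc cells seeded at 2 × 10^4 per well, exposed to 1 or 10 µM for 3 days against a 0.1% DMSO control. Firefly luciferase activity (Bright-Glo) read as DENV-2 replication; percent inhibition relative to control.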

dengue virus type 2 [2] = test: Antiviral activity against Fluc-tagged DENV2 strain 16681 infected in human HuH7 cells assessed as inhibition of viral replication at 10 uM after 3 days by luciferase reporter gene assay relative to control; assay type: functional; conditions: Thailand/16681/84, Huh-7, 72 h; method in brief: as §1
[3] = Cytotoxicity against human HuH7 cells assessed as cell viability at 20 uM after 3 days by XTT method relative to control; assay type: cell-based, Huh-7; conditions: read-out: Activity
Method in brief: (§2)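 Uninfected Huh-7 cells were seeded at 5 × 10^3 cells/well in maintenance medium. They were exposed to compound at 20 or 200 µM, diluted into medium from 10 mM DMSO stocks, with 0.1% DMSO as control. Incubation was 3 days at 37 °C in humidified 5% CO2. Viability was read by XTT, run in parallel with the antiviral assays.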

[4] = Cytotoxicity against human HuH7 cells assessed as cell viability at 200 uM after 3 days by XTT method relative to control; assay type: cell-based, Huh-7; conditions: read-out: Activity; method in brief: as §2
dengue virus type 2 [5] = test: Antiviral activity against Fluc-tagged DENV2 strain 16681 infected in human HuH7 cells after 3 days by luciferase reporter gene assay; assay type: functional, organism-based; conditions: Thailand/16681/84, Huh-7, 72 h
[6] = Cytotoxicity against human HuH7 cells assessed as growth inhibition after 3 days by XTT method; assay type: cell-based, Huh-7
Method in brief: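 Uninfected Huh-7 cells were seeded at 5 × 10^3 cells/well and treated for 3 days at 37 °C in humidified 5% CO2. Viability was read by XTT against a 0.1% DMSO control. CC50 was taken as the concentration giving 50% growth inhibition.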

[7] = Selectivity index, ratio of CC50 for human HuH7 cells to IC50 for Fluc-tagged DENV2 strain 16681 infected in human HuH7 cells; assay type: toxicity, cell-based; conditions: read-out: Ratio CC50/IC50
Method in brief: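 SI is calculated as CC50/IC50. CC50 is 50% growth inhibition of uninfected Huh-7 cells by XTT after 3 days. IC50 is 50% inhibition of DENV-2 replication in Huh-7-DV-Fluc replicon cells (2 × 10^4 cells/well), measured by firefly luciferase after 3 days of treatment with a 0.1% DMSO control.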

dengue virus type 2 [8] = test: Potency index, ratio of ribavirin IC50 to compound IC50 for antiviral activity against Fluc-tagged DENV2 strain 16681 infected in human HuH7 cells; assay type: functional, Thailand/16681/84
dengue virus type 2 [9] = test: Antiviral activity against Fluc-tagged DENV2 strain 16681 infected in human HuH7 cells assessed as reduction in viral replication by measuring NS2B protein expression at 0.5 to 5 uM after 3 days by immunoblot analysis; assay type: functional, organism-based; conditions: Thailand/16681/84
Method in brief: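 DENV-2 (16681) replicating Huh-7 cells treated with 0.5, 1, 2.5 and 5 µM for 3 days; 0.1% DMSO mock. Whole-cell lysates immunoblotted overnight with rabbit polyclonal anti-NS2B (1:3000); GAPDH (1:10000) as loading control.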

dengue virus type 2 [10] = test: Antiviral activity against Fluc-tagged DENV2 strain 16681 infected in human HuH7 cells assessed as reduction in viral replication by measuring NS5 gene expression at 0.5 to 5 uM after 3 days by RT-qPCR assay; assay type: functional, organism-based; conditions: Thailand/16681/84
Method in brief: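 DENV-2 (16681) replicating Huh-7 cells exposed to 0.5, 1, 2.5 and 5 µM for 3 days; 0.1% DMSO mock. Total RNA analysed by RT-qPCR with NS5-targeted primers, normalised to cellular GAPDH mRNA; means ± SD of triplicate experiments.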

dengue virus type 1 = test: Antiviral activity against Fluc-tagged DENV1 infected in human HuH7 cells after 3 days by luciferase reporter gene assay; assay type: functional, organism-based; conditions: Huh-7, 72 h
dengue virus type 3 = test: Antiviral activity against Fluc-tagged DENV3 infected in human HuH7 cells after 3 days by luciferase reporter gene assay; assay type: functional, organism-based; conditions: Huh-7, 72 h
dengue virus type 4 = test: Antiviral activity against Fluc-tagged DENV4 infected in human HuH7 cells after 3 days by luciferase reporter gene assay; assay type: functional, organism-based; conditions: Huh-7, 72 h
dengue virus type 2 [11] = test: Antiviral activity against DENV2 strain 16681 infected in ICR suckling mouse assessed as protection against mouse death at 1 to 5 mg/kg, ip treated on day 1,3 and 5 post infection measured daily for 6 days; assay type: functional, organism-based; conditions: Thailand/16681/84
Method in brief: (§3)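 Six-day-old ICR suckling mice, n = 5/group, given 2.5 × 10^5 pfu DENV-2 intracerebrally, then 1, 5, 10 or 20 mg/kg intraperitoneally at 1, 3 and 5 dpi. Controls were DENV plus ip saline, and 60 °C heat-inactivated DENV (mock). Survival, clinical score (paralysis, anorexia, asthenia) and body weight were recorded daily for 6 days.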

dengue virus type 2 [12] = test: Antiviral activity against DENV2 strain 16681 infected in ICR suckling mouse assessed as protection against paralysis at 1 to 5 mg/kg, ip treated on day 1,3 and 5 post infection measured daily for 6 days; assay type: functional, organism-based; conditions: Thailand/16681/84; method in brief: as §3
dengue virus type 2 [13] = test: Antiviral activity against DENV2 strain 16681 infected in ICR suckling mouse assessed as protection against anorexia at 1 to 5 mg/kg, ip treated on day 1,3 and 5 post infection measured daily for 6 days; assay type: functional, organism-based; conditions: Thailand/16681/84; method in brief: as §3
dengue virus type 2 [14] = test: Antiviral activity against DENV2 strain 16681 infected in ICR suckling mouse assessed as protection against asthenia at 1 to 5 mg/kg, ip treated on day 1,3 and 5 post infection measured daily for 6 days; assay type: functional, organism-based; conditions: Thailand/16681/84; method in brief: as §3

SMILES | inhibition at 1 µM (dengue virus type 2 [1]) [%] | inhibition at 10 µM (dengue virus type 2 [2]) [%] | viability at 72 h, 20 µM [3] [%] | viability at 72 h, 200 µM [4] [%] | other results
COc1ccc(-c2cc(-c3ccc4cc(F)ccc4n3)n(-c3ccc(OC)cc3)n2)cc1 | 46.9 | 65.7 | 95.8 | 98.4 | IC50 (dengue virus type 2 [5]): 1.09 µM; CC50 at 72 h [6]: > 200 µM; selectivity ratio [7]: > 183; Ratio IC50 (dengue virus type 2 [8]): 10
NS(=O)(=O)c1ccc(-n2nc(-c3ccc(F)cc3)cc2-c2ccc3cc(F)ccc3n2)cc1 | 5.71 | 12.8 | 91.1 | 43 | –
Fc1ccc2nc(-c3cc(-c4ccccc4)nn3-c3ccccc3)ccc2c1 | 3.02 | 5.13 | 126 | 98.3 | –
COc1ccc(-c2cc(-c3ccc4cc(F)ccc4n3)n(-c3ccc(S(N)(=O)=O)cc3)n2)cc1 | 59 | 85.3 | 83.7 | 89.5 | IC50 (dengue virus type 2 [5]): 0.81 µM; CC50 at 72 h [6]: > 200 µM; selectivity ratio [7]: > 247; Ratio IC50 (dengue virus type 2 [8]): 10; Activity (dengue virus type 2 [9]): Active; Activity (dengue virus type 2 [10]): Active; IC50 (dengue virus type 1): 1.21 µM; IC50 (dengue virus type 3): 0.73 µM; IC50 (dengue virus type 4): 1.56 µM; Activity (dengue virus type 2 [11]): Active; Activity (dengue virus type 2 [12]): Active; Activity (dengue virus type 2 [13]): Active; Activity (dengue virus type 2 [14]): Active
Fc1ccc(-n2nc(-c3ccccc3)cc2-c2ccc3cc(F)ccc3n2)cc1 | 4.36 | 8.31 | 97.8 | 91.6 | –
NC(=O)c1ncn([C@@H]2O[C@H](CO)[C@@H](O)[C@H]2O)n1 [RIBAVIRIN] | 10.1 | 32.5 | – | 26.8 | selectivity ratio [7]: 4.47
COc1ccc(-n2nc(-c3ccc(F)cc3)cc2-c2ccc3cc(F)ccc3n2)cc1 | 6.12 | 15.8 | 89.1 | 52.5 | –
NS(=O)(=O)c1ccc(-n2nc(-c3ccccc3)cc2-c2ccc3cc(F)ccc3n2)cc1 | 4.52 | 11.8 | 89.2 | 83.6 | –
COc1ccc(-c2cc(-c3ccc4cc(F)ccc4n3)nn2-c2ccccc2)cc1 | 4.14 | 7.15 | 95.6 | 93.7 | –
Fc1ccc2nc(-c3cc(-c4ccccc4)n(-c4ccccc4)n3)ccc2c1 | 5.21 | 15.3 | 124 | 115 | –
COc1ccc(-c2cc(-c3ccc4cc(F)ccc4n3)n(-c3ccccc3)n2)cc1 | 5.31 | 8.09 | 104 | 98.9 | –
Fc1ccc(-c2cc(-c3ccc4cc(F)ccc4n3)n(-c3ccc(F)cc3)n2)cc1 | 8.91 | 22.4 | 95.3 | 86.5 | –
Fc1ccc(-c2cc(-c3ccc4cc(F)ccc4n3)n(-c3ccccc3)n2)cc1 | 11.2 | 25.4 | 88.1 | 87.5 | –
Fc1ccc(-c2cc(-c3ccc4cc(F)ccc4n3)nn2-c2ccccc2)cc1 | 3.58 | 6.14 | 88.3 | 89.7 | –
COc1ccc(-n2nc(-c3ccccc3)cc2-c2ccc3cc(F)ccc3n2)cc1 | 7.81 | 20.7 | 116 | 97.3 | –
COc1ccc(-c2cc(-c3ccc4cc(F)ccc4n3)n(-c3ccc(F)cc3)n2)cc1 | 41.4 | 55.3 | 98.8 | 95.4 | IC50 (dengue virus type 2 [5]): 1.36 µM; CC50 at 72 h [6]: > 200 µM; selectivity ratio [7]: > 147; Ratio IC50 (dengue virus type 2 [8]): 10
